Results collected from several papers.
Lines come from different studies, so protocols differ.
Target: Serine/threonine-protein kinase D2 (PRKD2, Homo sapiens, UniProt Q9BZL6)
One construct used (Q9BZL6 1-878): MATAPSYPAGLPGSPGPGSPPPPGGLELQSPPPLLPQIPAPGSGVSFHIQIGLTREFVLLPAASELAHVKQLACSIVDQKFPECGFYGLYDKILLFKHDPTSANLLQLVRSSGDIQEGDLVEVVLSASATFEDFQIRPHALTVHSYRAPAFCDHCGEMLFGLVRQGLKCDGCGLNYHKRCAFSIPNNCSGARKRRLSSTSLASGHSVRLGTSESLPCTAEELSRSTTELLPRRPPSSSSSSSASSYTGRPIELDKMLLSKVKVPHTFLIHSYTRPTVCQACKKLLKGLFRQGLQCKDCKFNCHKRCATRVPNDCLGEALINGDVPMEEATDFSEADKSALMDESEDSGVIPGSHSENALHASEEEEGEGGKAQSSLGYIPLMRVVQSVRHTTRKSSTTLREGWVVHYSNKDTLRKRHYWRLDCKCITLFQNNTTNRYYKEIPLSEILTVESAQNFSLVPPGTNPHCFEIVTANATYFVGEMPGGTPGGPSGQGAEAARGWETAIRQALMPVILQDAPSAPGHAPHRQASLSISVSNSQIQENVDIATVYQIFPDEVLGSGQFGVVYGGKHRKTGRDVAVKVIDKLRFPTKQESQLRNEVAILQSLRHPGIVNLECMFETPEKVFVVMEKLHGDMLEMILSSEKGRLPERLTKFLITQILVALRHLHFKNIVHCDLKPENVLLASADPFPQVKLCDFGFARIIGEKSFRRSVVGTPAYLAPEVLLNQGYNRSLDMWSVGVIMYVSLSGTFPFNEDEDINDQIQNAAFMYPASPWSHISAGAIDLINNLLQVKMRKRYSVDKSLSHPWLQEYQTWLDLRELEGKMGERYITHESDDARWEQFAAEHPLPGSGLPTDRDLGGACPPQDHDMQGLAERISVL

Compound	observed	technique	tested at	remaining binding [%]
CN(c1nccc(-c2cnn3ncccc23)n1)C1CC1	binding	–	1 µM	99
COc1ncc2cc3ccccc3nc2c1C#N	cell-free assay	competition with immobilised ligand	5 µM	93
O=C(NC[C@@H]1[C@H]2CN(C(=O)OCc3cc(C(F)(F)F)cc(C(F)(F)F)c3)C[C@@H]12)c1ccc2[nH]nnc2c1	cell-free assay	competition with immobilised ligand	1 µM	85
C[C@H]1CCN(c2nccc(-c3cnn4ncccc34)n2)C1	binding	–	1 µM	82
CS(=O)(=O)N1CCCC(NC(=O)[C@H](CCC2CCCCC2)NC(=O)c2ccc(CNC(=O)c3cnc4ccccn34)cc2)C1 (stereo partly shown)	cell-free assay	competition with immobilised ligand	0.1 µM	100
C=CC(=O)N1CCC(C(=O)NCC(=O)N2CCN(c3nc(-c4cnc(N)nc4C(F)F)nc(N4CCOCC4)n3)CC2)CC1	binding	competition with immobilised ligand	1 µM	100
O=C(NCCCN1CCOCC1)c1ccc(Nc2nccc(-c3cc4ccccc4s3)n2)cc1	binding	competition with immobilised ligand	1 µM	36
FC(F)(F)Oc1cccc(-c2cnc3ccc(-c4ccncc4)nn23)c1	cell-free assay	competition with immobilised ligand	5 µM	99
CCCCN(CCCC)C(=O)CN1C[C@@H](c2cc(OC)c3c(c2)OCO3)[C@H](C(=O)O)[C@H]1CC(C)(C)CCC	cell-free assay	competition with immobilised ligand	1 µM	90.6
Cc1cnn2ncc(-c3ccnc(N(C)C)n3)c2c1	binding	–	1 µM	100
Cc1nc(N2CC[C@@H](O)C2)ncc1-c1cc(C(F)(F)F)cc2[nH]ncc12	binding	competition with immobilised ligand	1 µM	79
N[C@@H]1CCN(c2nccc(-c3cnn4ncccc34)n2)C1	binding	–	1 µM	94
O=C(c1ccc(Nc2nccc(-c3cc4ccccc4s3)n2)cc1)N1CCC(N2CCCC2)CC1	binding	competition with immobilised ligand	1 µM	48
O=C(Nc1cccnn1)N1CCC(=Cc2cccc(Oc3ccc(C(F)(F)F)cn3)c2)CC1	cell-free assay	competition with immobilised ligand	1 µM	94
CNC(=O)[C@@H]1CC[C@@H](n2c(-c3ccc4cnccc4c3)nc3ccc(C(=O)NCc4cccc(C(N)=O)c4)cc32)C1	binding	competition with immobilised ligand	1 µM	90
CNCc1ccccc1-c1csc([C@H](C)Nc2nc(C)nc3cc(OC)c(OC)cc23)c1	cell-free assay	competition with immobilised ligand	1 µM	99
c1cnn2ncc(-c3ccnc(N4CCC45COC5)n3)c2c1	binding	–	1 µM	89
COc1cnc(Nc2cccc(S(N)(=O)=O)c2)nc1N1CCN(c2ccccc2)CC1	binding	competition with immobilised ligand	1 µM	98
CN(C)c1nccc(-c2cnn3ncccc23)n1	binding	–	1 µM	89
O=C(c1ccc(Nc2ncc(Cl)c(-c3ccc(Cl)s3)n2)cc1)N1CCC(N2CCCC2)CC1	binding	competition with immobilised ligand	1 µM	8.7
CC(=O)N1CCC(c2ccc(C(=O)NC(=N)N)cc2C(F)(F)F)CC1	cell-free assay	competition with immobilised ligand	1 µM	100
O=C(Nc1c[nH]nc1C(=O)NC1CCNCC1)c1cc(F)cc(F)c1	binding	competition with immobilised ligand	1 µM	100
